These results are taken from ChEMBL document CHEMBL5036309, “Orally Active Peptide Vector Allows Using Cannabis to Fight Pain While Avoiding Side Effects” (J Med Chem, 2021).

The test system of one data set is HEK293T. Briefly: Inhibition of human c-YFP fused CB1R/n-YFP fused 5HT2A receptor heterodimer formation transfected in human HEK293T cells at 4 uM incubated for 4 hrs by BIFC assay. Format: cell-based. The method in brief: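 HEK-293T cells were cotransfected 48 h with 5HT2AR-cYFP and CB1R-nYFP (4 μg cDNA each, polyethylenimine), then treated with 4 μM peptide or vehicle for 4 h at 37 °C. Reconstituted YFP Venus was read on 20 μg protein at 530 nm emission with 400 nm excitation, minus the fluorescence of non-expressing cells. Mean ± SEM, n = 10–30.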

A further data set relates to BEND3. In words: Induction of BBB translocation in mouse BEND3 cells measured after 24 hrs by fluorescence analysis. Format: functional, cell-based. The method in brief: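 5(6)-Carboxyfluorescein-labeled peptides were applied to a transwell BBB model of bEnd.3 cells. Translocation (%) was measured as fluorescence in the basolateral chamber after 24 h, with a trans-BBB peptide as positive control. Barrier integrity was checked afterward by FD4 dextran permeability. Mean ± SEM, n = 3–6, independent cultures on different days.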

Data set [1] has as its system Mus musculus. In words: Analgesic activity in mouse assessed as pain response at 20 mg/kg, iv pretreated with compound for 30 mins followed by THP addition and measured after 60 mins by hot plate test. Conditions: time 90.0 min. Format: functional, organism-based. Put shortly:
(§1)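 Mice got peptide or vehicle IV (20 mg/kg) or orally by gavage (5, 10, 20 mg/kg) 30 min before IP THC 10 mg/kg (vehicle 5% ethanol, 5% Cremophor-EL, 90% saline). Latency to jump on a 52 ± 0.5 °C hot plate was read 60 min after THC, with a 240 s cutoff. Mean ± SEM, n = 10–12 (IV) or 5–8 (oral); Fisher LSD.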
For orientation: Thermal pain tests record how soon the animal reacts.

In data set [2] the test system is Mus musculus. Briefly: Analgesic activity in mouse assessed as pain response at 5 to 20 mg/kg, po pretreated with compound for 30 mins followed by THP addition and measured after 60 mins by hot plate test. Format: functional, organism-based. Conditions: dose 5-20 mg/kg, time 90.0 min. The method in brief: as §1
Data set [3] deals with Mus musculus. Briefly: Protection against THP-induced amnesic effect in mouse assessed as reduction in memory impairment at 20 mg/kg, iv pretreated for 30 mins followed by THP addition. The format is functional, organism-based. Put shortly: (§2)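 V-maze novel object recognition. Day 1 was 9 min habituation. Day 2 was 9 min training with two identical objects. Peptide was given IV (20 mg/kg) or orally (5, 10, 20 mg/kg) right after training, then IP THC 3 mg/kg or vehicle 30 min later. The 9 min test came 24 h later with one object replaced. Discrimination index = (novel − familiar)/total exploration time; exploration meant the nose oriented within 2 cm of the object. Fisher LSD.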

The test system of data set [4] is Mus musculus. In words: Protection against THP-induced amnesic effect in mouse assessed as reduction in memory impairment at 5 to 20 mg/kg, po pretreated for 30 mins followed by THP addition. The format is functional, organism-based. The following applies: dose 5-20 mg/kg. The method in brief: as §2
Data set [5] relates to Mus musculus. Briefly: Immunogenicity in CD1 mouse at 100 ug administered for 5 consecutive days and booster dose on day 15 measured upto 19 days by ELISA. The format is ADME, organism-based. Conditions: in vivo, 456 h, time <=19 day, dose 100 µg. Put shortly: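 Female outbred Hsd:ICR (CD-1) mice (n = 10) got IV peptide 100 μg/dose in PBS + 2% DMSO on 5 consecutive days with a boost on day 15. Controls were KLH conjugate 30 μg (n = 5) and PBS (n = 5). Sera from days 0, 9 and 19 were tested by indirect ELISA on plates coated with peptide-BSA 1 μg/mL, using anti-IgG-HRP, TMB and A450. Titer (log10) = reciprocal of the last dilution above the day-0 serum signal + 2 SD.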
A general note: ELISA stands for enzyme-linked immunosorbent assay.

A short description of data set [6]: Drug internalization in mouse BEND3 cells by confocal microscopic analysis. The format is ADME, cell-based. The method in brief:
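bEnd.3 mouse brain endothelial cells were exposed to 5(6)-carboxyfluorescein-labeled peptides and counterstained with Hoechst 33342 and CellMask Deep Red membrane stain. Imaging used point-scanning confocal microscopy with a 63× oil objective, 405 nm excitation for the stains and 488 nm for the peptide.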

Structures are written as SMILES. The source made the active and inactive calls. Square brackets hold non-standard residues; d marks the D form. Peptide text beside a SMILES is read from it.

With `CC[C@@H](C)[C@@H](NC(=O)CNC(=O)[C@@H](C)NC(=O)[C@H](NC(=O)[C@@H](Cc1ccc(O)cc1)NC(=O)[C@@H](C)NC(=O)[C@@H](Cc1ccc(O)cc1)NC(=O)[C@@H](CCSC)NC(=O)[C@@H](Cc1ccc(O)cc1)NC(=O)[C@H](NC(=O)[C@@H](CC(C)C)NC(=O)[C@H](N)Cc1c[nH]c2ccccc12)[C@H](C)CC)C(C)C)C(=O)N[C@H](CC(C)C)C(=O)N[C@H](CCCCN)C(=O)N[C@H](CCCNC(=N)N)C(=O)N[C@H](Cc1c[nH]c2ccccc12)C(N)=O` (H-[dW][dL][dI][dY][dM][dY][dA][dY][dV][dA]G[dI][dL][dK][dR][dW]-NH2), in the data set with HEK293T, the inhibition entry was “Active”. Also, the result in the data set with BEND3, with Mus musculus [1], in the data set with Mus musculus [2], with Mus musculus [3] and with Mus musculus [4] was Active. For the same compound, in the data set on Mus musculus [5], the Activity result was “Non-Toxic”. In addition, the Drug uptake entry in data set [6] was “Active”.

`CC[C@@H](C)[C@@H](NC(=O)CNC(=O)[C@@H](C)N)C(=O)N[C@H](CC(C)C)C(=O)N[C@H](CCCCN)C(=O)N[C@H](CCCNC(=N)N)C(=O)N[C@H](Cc1c[nH]c2ccccc12)C(=O)N[C@@H](C(=O)N[C@@H](C(=O)N[C@H](CC(C)C)C(=O)N[C@@H](C(=O)N[C@H](CC(C)C)C(=O)N[C@@H](C(=O)N[C@H](CC(C)C)C(=O)N[C@@H](C(=O)N[C@H](CCCCN)C(N)=O)[C@H](C)O)C(C)C)[C@H](C)CC)C(C)C)C(C)C` (H-[dA]G[dI][dL][dK][dR][dW][dV][dV][dL][dI][dL][dV][dL][dT][dK]-NH2): the inhibition entry with HEK293T was “Active”. Also, the result in the data set with BEND3 and with Mus musculus [1] was Active. Moreover, in the data set on Mus musculus [3], the outcome was inactive. Also, in data set [6], the Drug uptake entry is given as “Active”.
